Reference: ChEMBL document CHEMBL5705890, “Antitumor activity of an allosteric inhibitor of centromere-associated protein-E” (Proc Natl Acad Sci U S A, 2010)

Experiments:
EKVX = test: Anticancer activity against human EKVX cells assessed as cell growth inhibition measured after 72 hrs by DAPI staining based analysis; format: functional
Procedure, shortened: (§1)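 Cells seeded, DAPI-stained DNA content of fixed cells read by imaging 24 h after seeding (T0), and again after a further 72 h exposure to a range of drug concentrations (T72). T72 values were normalized to T0. Curve fits gave the concentration producing 50% growth inhibition relative to T0 and Ymax (GI50).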

SNU-398 [1] = test: Anticancer activity against human SNU-398 cells assessed as cell growth inhibition measured after 72 hrs by DAPI staining based analysis; format: functional
NCI-H460 = test: Anticancer activity against human NCI-H460 cells assessed as cell doubling measured for 72 hrs by DAPI staining based analysis; format: functional
[2] = Anticancer activity against human KHOS-240S cells assessed as cell doubling measured for 72 hrs by DAPI staining based analysis; format: functional
SW48 = test: Anticancer activity against human SW48 cells assessed as cell doubling measured for 72 hrs by DAPI staining based analysis; format: functional
[3] = Anticancer activity against human BM-1604 cells assessed as cell growth inhibition measured after 72 hrs by DAPI staining based analysis; format: functional
Procedure, shortened: (§2)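 Cells were seeded, and DNA content at 24 h after seeding (T0) was read by imaging of fixed, DAPI-stained cells. Cells were then exposed to a range of drug concentrations for a further 72 h (T72) and DNA content was read again. T72 values were normalized to T0, and GI50 was taken from curve fits as the concentration giving 50% growth inhibition relative to T0 and Ymax.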

RD = test: Anticancer activity against human RD cells assessed as cell growth inhibition measured after 72 hrs by DAPI staining based analysis; format: functional
UMUC3 = test: Anticancer activity against human UM-UC-3 cells assessed as cell doubling measured for 72 hrs by DAPI staining based analysis; format: functional
NCI-H295R = test: Anticancer activity against human NCI-H295R cells assessed as cell doubling measured for 72 hrs by DAPI staining based analysis; format: functional
TK-10 = test: Anticancer activity against human TK-10 cells assessed as cell growth inhibition measured after 72 hrs by DAPI staining based analysis; format: functional
SNU-398 [4] = test: Anticancer activity against human SNU-398 cells assessed as cell doubling measured for 72 hrs by DAPI staining based analysis; format: functional
SF-268 = test: Anticancer activity against human SF-268 cells assessed as cell growth inhibition measured after 72 hrs by DAPI staining based analysis; format: functional
HEC-1-A = test: Anticancer activity against human HEC-1-A cells assessed as cell doubling measured for 72 hrs by DAPI staining based analysis; format: functional
BT-474 = test: Anticancer activity against human BT-474 cells assessed as cell doubling measured for 72 hrs by DAPI staining based analysis; format: functional
NCI-H596 = test: Anticancer activity against human NCI-H596 cells assessed as cell growth inhibition measured after 72 hrs by DAPI staining based analysis; format: functional
MDA-MB-231 = test: Antitumor activity against human MDA-MB-231 cells in xenograft model assessed as difference between median time to endpoint time of treated versus control group at 125 mg/kg; format: functional
NCI-H508 = test: Anticancer activity against human NCI-H508 cells assessed as cell growth inhibition measured after 72 hrs by DAPI staining based analysis; format: functional
COLO 205 = test: Anticancer activity against human COLO 205 cells assessed as cell doubling measured for 72 hrs by DAPI staining based analysis; format: functional
MOLT-16 [5] = test: Anticancer activity against human MOLT-16 cells assessed as cell growth inhibition measured after 72 hrs by DAPI staining based analysis; format: functional
CAL-54 = test: Anticancer activity against human CAL-54 cells assessed as cell growth inhibition measured after 72 hrs by DAPI staining based analysis; format: functional; procedure, shortened: as §2
SNU-449 = test: Anticancer activity against human SNU-449 cells assessed as cell growth inhibition measured after 72 hrs by DAPI staining based analysis; format: functional
A498 = test: Anticancer activity against human A498 cells assessed as cell growth inhibition measured after 72 hrs by DAPI staining based analysis; format: functional
Procedure, shortened: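 Cells were seeded and, after 24 h, DNA content was read as T0. Cells were then exposed to varying drug concentrations for a further 72 h (T72). Fixed cells were DAPI-stained and DNA content measured by automated imaging. T72 values were normalized to T0. GI50 is the concentration giving 50% growth inhibition between T0 and Ymax, obtained by curve fitting.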

[6] = Anticancer activity against human CML-T1 cells assessed as cell growth inhibition measured after 72 hrs by DAPI staining based analysis; format: functional; procedure, shortened: as §2
DB [7] = test: Anticancer activity against human DB cells assessed as cell doubling measured for 72 hrs by DAPI staining based analysis; format: functional
NCI-H2122 = test: Anticancer activity against human NCI-H2122 cells assessed as cell growth inhibition measured after 72 hrs by DAPI staining based analysis; format: functional
SW872 = test: Anticancer activity against human SW872 cells assessed as cell growth inhibition measured after 72 hrs by DAPI staining based analysis; format: functional
MCF-10A = test: Anticancer activity against human MCF-10A cells assessed as cell growth inhibition measured after 72 hrs by DAPI staining based analysis; format: functional
[8] = Anticancer activity against human NL-SCLC3 cells assessed as cell doubling measured for 72 hrs by DAPI staining based analysis; format: functional
RKO = test: Anticancer activity against human RKO cells assessed as cell doubling measured for 72 hrs by DAPI staining based analysis; format: functional
LOX IMVI = test: Anticancer activity against human LOX IMVI cells assessed as cell growth inhibition measured after 72 hrs by DAPI staining based analysis; format: functional
DB [9] = test: Anticancer activity against human DB cells assessed as cell growth inhibition measured after 72 hrs by DAPI staining based analysis; format: functional; procedure, shortened: as §1
[10] = target: Centromere-associated protein E (Homo sapiens, UniProt Q02224); test: Uncompetitive binding affinity to microtubule-stimulated ATPase activity of C-terminal 6-his-tagged CENP-E (2 to 340 residues)(unknown origin) expressed in Escherichia coli BL21(DE3) assessed as apparent inhibition constant; conditions: read-out: Ki(app)
Chain of Centromere-associated protein E (Q02224 whole entry, the tested form may be a part): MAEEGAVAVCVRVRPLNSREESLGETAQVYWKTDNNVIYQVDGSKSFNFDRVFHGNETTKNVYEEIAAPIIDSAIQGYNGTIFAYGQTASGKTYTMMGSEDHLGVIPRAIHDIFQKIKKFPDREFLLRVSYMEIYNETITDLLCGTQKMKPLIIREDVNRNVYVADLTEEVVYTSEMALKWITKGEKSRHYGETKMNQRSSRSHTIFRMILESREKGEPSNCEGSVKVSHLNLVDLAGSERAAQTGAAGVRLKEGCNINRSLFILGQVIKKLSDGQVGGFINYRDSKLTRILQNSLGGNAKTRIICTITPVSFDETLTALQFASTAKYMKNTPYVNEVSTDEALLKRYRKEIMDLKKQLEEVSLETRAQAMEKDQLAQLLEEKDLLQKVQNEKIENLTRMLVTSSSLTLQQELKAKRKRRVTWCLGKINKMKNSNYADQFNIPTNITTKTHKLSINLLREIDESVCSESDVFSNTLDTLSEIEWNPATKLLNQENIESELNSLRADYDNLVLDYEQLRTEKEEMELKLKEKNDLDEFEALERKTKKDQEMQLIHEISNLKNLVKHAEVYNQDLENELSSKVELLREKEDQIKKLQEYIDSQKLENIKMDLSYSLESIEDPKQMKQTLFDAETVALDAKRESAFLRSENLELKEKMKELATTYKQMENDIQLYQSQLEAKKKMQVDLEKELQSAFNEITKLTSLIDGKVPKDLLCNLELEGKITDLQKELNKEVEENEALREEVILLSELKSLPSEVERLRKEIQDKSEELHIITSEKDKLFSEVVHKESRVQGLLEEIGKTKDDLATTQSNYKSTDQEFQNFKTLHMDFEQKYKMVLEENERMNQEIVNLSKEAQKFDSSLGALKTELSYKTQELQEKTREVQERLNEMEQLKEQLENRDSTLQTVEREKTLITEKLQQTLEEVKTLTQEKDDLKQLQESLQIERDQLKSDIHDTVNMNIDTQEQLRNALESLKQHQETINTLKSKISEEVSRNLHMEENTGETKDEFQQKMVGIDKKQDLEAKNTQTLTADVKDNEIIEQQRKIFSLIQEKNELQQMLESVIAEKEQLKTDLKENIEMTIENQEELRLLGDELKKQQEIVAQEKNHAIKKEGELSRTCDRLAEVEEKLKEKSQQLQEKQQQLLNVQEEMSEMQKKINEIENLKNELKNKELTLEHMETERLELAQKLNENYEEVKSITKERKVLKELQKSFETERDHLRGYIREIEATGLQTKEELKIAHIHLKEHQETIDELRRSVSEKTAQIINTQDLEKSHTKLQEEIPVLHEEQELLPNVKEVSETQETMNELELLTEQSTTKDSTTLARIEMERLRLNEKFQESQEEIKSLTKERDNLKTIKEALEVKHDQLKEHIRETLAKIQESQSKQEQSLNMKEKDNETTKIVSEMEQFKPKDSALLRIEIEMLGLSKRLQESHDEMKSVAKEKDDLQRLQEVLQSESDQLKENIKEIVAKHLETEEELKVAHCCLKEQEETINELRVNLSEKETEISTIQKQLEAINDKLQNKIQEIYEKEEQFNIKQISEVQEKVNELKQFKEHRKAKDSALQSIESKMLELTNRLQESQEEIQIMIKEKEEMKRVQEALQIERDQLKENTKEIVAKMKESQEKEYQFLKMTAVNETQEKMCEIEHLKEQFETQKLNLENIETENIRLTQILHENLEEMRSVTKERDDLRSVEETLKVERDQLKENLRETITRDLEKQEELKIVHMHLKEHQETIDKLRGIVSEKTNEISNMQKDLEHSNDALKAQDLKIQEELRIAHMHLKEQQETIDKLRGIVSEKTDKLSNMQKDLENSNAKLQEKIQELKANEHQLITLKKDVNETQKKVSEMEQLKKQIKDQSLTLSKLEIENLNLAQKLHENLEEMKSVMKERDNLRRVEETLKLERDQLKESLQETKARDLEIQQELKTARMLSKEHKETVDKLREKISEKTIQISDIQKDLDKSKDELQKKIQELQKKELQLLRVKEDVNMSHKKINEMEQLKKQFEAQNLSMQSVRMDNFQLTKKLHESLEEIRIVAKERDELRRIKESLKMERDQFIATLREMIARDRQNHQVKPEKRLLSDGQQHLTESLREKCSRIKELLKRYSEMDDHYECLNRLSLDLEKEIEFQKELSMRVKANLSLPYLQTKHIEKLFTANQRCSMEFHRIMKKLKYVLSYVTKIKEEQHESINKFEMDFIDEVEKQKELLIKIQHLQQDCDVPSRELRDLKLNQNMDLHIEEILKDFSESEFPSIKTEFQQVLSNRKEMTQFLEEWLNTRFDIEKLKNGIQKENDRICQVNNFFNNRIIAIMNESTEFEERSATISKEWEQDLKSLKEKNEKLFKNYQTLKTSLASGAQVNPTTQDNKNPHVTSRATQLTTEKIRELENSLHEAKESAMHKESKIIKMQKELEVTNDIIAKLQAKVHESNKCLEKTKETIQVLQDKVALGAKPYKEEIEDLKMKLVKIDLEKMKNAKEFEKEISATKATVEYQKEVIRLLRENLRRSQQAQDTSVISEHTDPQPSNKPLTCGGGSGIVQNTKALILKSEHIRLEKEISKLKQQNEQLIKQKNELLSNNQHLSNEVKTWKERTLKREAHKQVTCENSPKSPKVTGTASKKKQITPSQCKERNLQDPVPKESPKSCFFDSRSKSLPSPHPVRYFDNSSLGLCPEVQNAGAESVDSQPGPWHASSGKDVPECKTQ
Procedure, shortened: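 CENP-E motor domain (residues 2–340, C-terminal 6-his, from E. coli BL21(DE3)) run in MT-stimulated ATPase with 500 μM ATP, 5 μM paclitaxel-stabilized MT, 1 nM enzyme in PEM25 buffer, pH 6.8. Apparent Ki taken from the concentration-response curves with explicit correction for enzyme concentration.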

MOLT-16 [11] = test: Anticancer activity against human MOLT-16 cells assessed as cell doubling measured for 72 hrs by DAPI staining based analysis; format: functional
Y79 = test: Anticancer activity against human Y79 cells assessed as cell doubling measured for 72 hrs by DAPI staining based analysis; format: functional
LS-1034 = test: Anticancer activity against human LS1034 cells assessed as cell growth inhibition measured after 72 hrs by DAPI staining based analysis; format: functional
ES-2 = test: Anticancer activity against human ES2 cells assessed as cell doubling measured for 72 hrs by DAPI staining based analysis; format: functional
HCC70 = test: Anticancer activity against human HCC70 cells assessed as cell growth inhibition measured after 72 hrs by DAPI staining based analysis; format: functional
HCC1954 = test: Anticancer activity against human HCC1954 cells assessed as cell growth inhibition measured after 72 hrs by DAPI staining based analysis; format: functional; procedure, shortened: as §1

Compound: CC(C)Oc1ccc(C(=O)N[C@H](CNC(=O)CN(C)C)Cc2ccc(-c3cn4cccc([C@H](C)O)c4n3)cc2)cc1Cl [GSK-923295A]
- GI50 (EKVX): 28 nM
- GI50 (SNU-398 [1]): 27 nM
- Activity (NCI-H460): 3.86
- Activity [2]: 2.44
- Activity (SW48): 2.44
- GI50 [3]: 40 nM
- GI50 (RD): 28 nM
- Activity (UMUC3): 2.44
- Activity (NCI-H295R): 1.52
- GI50 (TK-10): 49 nM
- Activity (SNU-398 [4]): 2.53
- GI50 (SF-268): 26 nM
- Activity (HEC-1-A): 2.67
- Activity (BT-474): 1.17
- GI50 (NCI-H596): 5020 nM
- Time (MDA-MB-231): 47.1 days
- GI50 (NCI-H508): 32 nM
- Activity (COLO 205): 3.3
- GI50 (MOLT-16 [5]): 47 nM
- GI50 (CAL-54): 49 nM
- GI50 (SNU-449): 236 nM
- GI50 (A498): 81 nM
- GI50 [6]: 13 nM
- Activity (DB [7]): 2.76
- GI50 (NCI-H2122): 29 nM
- GI50 (SW872): 37 nM
- GI50 (MCF-10A): 16 nM
- Activity [8]: 2.68
- Activity (RKO): 4.17
- GI50 (LOX IMVI): 25 nM
- GI50 (DB [9]): 21 nM
- Ki [10]: 3.2 nM
- Activity (MOLT-16 [11]): 4.23
- Activity (Y79): 4.11
- GI50 (LS-1034): 97 nM
- Activity (ES-2): 3.69
- GI50 (HCC70): 24 nM
- GI50 (HCC1954): 18 nM
